In the library only some 3.3% were active in any assay of this set; here they are far more common.
ABCB1 inh – ABCB1 efflux pump inhibitors, primary screen, cell-based, multiplex, flow cytometry, ABCG2 counter-screen. CCRF-Adr cells, JC-1 efflux. inhibition, % at 6.6 µM. 190,000 compounds, 0.067% hits. AID 1326, 2008; in the data active means inhibition above about 40%;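 further: higher value means more JC-1 retained so stronger ABCB1 efflux block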
ROMK primary – ROMK potassium channel modulators, primary screen, cell-based, thallium flux, MLSMR library; ATP-sensitive inward rectifier potassium channel 1 (Homo sapiens), P48048; Tet-inducible ROMK, thallium flux fluorescence; actives lie on both sides; B-score at 10 µM; 130,000 compounds, 2% hits; AID 1918, 2009;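 active means signal ratio slope over the read window, or its plate-corrected B-score, at least 3 SD from the plate mean, either direction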;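 further: B-score of the F/F0 ratio slope over 7 to 12 s after thallium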
Target sequence (P48048 whole entry, looked up): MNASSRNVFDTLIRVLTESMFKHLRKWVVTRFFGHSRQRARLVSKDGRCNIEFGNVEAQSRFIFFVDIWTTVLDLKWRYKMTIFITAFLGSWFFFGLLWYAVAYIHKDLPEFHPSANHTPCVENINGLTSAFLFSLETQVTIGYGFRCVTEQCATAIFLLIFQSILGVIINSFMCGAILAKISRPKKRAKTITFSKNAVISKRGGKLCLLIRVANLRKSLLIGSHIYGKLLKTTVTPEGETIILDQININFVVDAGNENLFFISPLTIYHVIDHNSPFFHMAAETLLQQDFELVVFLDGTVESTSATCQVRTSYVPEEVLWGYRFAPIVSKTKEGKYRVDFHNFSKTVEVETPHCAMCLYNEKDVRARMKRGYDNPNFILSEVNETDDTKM
ABCG2 inh – ABCG2 efflux pump inhibitors, primary screen, multiplex with ABCB1, IgMXP3 cells, flow cytometry; Broad substrate specificity ATP-binding cassette transporter ABCG2 (Homo sapiens), Q9UNQ0; JC-1 efflux; inhibition, % at 6.6 µM; 190,000 compounds, 0.1% hits;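 active means inhibition above 80%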
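test system = two drug-resistant human cell lines, ABCG2 and ABCB1 | amount = 3 million cells/mL final, two lines in 1:1 ratio | reagent = JC-1 transporter substrate | doses = one concentration, 6.6 µM final | incubation = 10 min at 25 °C | signal = flow cytometric JC-1 green MFI at 530 nm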
PMI act – activators of human PMI, primary screen, biochemical, fluorescence intensity, near-Km mannose 6-phosphate | Mannose-6-phosphate isomerase (Homo sapiens), P34949 | purified human PMI, coupled resazurin fluorescence, 20 min; stronger effect = higher value; 1 = vehicle control, 0 substrate-free wells | activation factor at 20 µM | 190,000 compounds, 0.005% hits | AID 1214, 2008;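 active means activation factor of 2 or more at 20 µM, relative to plate controls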
PMI act hi M6P – human PMI activators, high substrate, primary screen, biochemical, fluorescence intensity, near-saturating mannose 6-phosphate; 190,000 compounds, 0.34% hits; coupled PMI enzyme assay, resazurin fluorescence, 20 min; stronger effect = higher value; 1 = untreated enzyme, 0 = substrate-free blank; activation factor at 20 µM;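 active means activation factor of 2 or more at 20 µM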
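Test system: human phosphomannose isomerase with PGI, G6PDH, diaphorase coupling enzymes / Doses: 20 µM compound, 1% DMSO / Times: enzyme reaction with compound 20 min at room temperature / Measured by: Diaphorase-driven resazurin-to-resorufin fluorescence, excitation 544, emission 590 nm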
Cl transport mod – KCC2 cotransporter modulators, thallium flux, primary screen, cell-based, HEK293 KCC2, FluoZin-2 fluorescence, MLSMR | KCC2 cells, thallium flux FluoZin-2 fluorescence | B-score of Tl+ flux slope (higher = more flux/activation; lower = inhibition) at 10 µM | AID 1456, 2008 | 190,000 compounds, 2.2% hits;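 active means thallium flux slope and its plate-corrected score both differing from the plate sample mean at a set confidence after two filtering rounds, in either direction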;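 further: slope of fluorescence scaled to starting intensity during 10 to 20 s after thallium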
ROMK retest – ROMK channel modulator hit retest, confirmation, cell-based, thallium flux, duplicate, resupplied hits | shares compounds with ROMK primary | fluorescence ratio; stronger effect = lower value | normalized thallium flux (F/F0 slope) at 10 µM | 3,000 compounds, 54% hits | AID 1917, 2009;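 active means Flux at 10 µM at least 3 SD below or above vehicle control mean in one or both replicates; inconclusive means no clear call, values can overlap the other calls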
Each line names hits and unclear results; the compound was inactive in the other large screens (follow-up assays come after a bar, where shown).

COc1ccc(CCNC(=O)COC(=O)c2ccc(N3CCCC3=O)cc2)cc1	ROMK primary 1.4 | ROMK retest inactive
COc1cc(NS(C)(=O)=O)c(OC)cc1NC(=O)c1cccc(F)c1	none (no result: ROMK primary, Cl transport mod)
CSc1nc(N2CCOCC2)c2c3c(sc2n1)CCCC3	none (no result: ROMK primary)
CCCCCCc1ccc(-c2ncc(N)cn2)cc1	ROMK primary -4.3 | ROMK retest inactive
CC1CCCN(c2nc3ccccc3nc2C(C#N)S(=O)(=O)c2cccs2)C1 (configuration not stated)	ROMK primary -4.5 | ROMK retest 0.059
CCCOc1ccc(Oc2cc(C)nc(SC)n2)nn1	none (no result: ROMK primary)
CCCCCCCCCCOC(=O)C[N+](C)(C)C/C=C(/C)Cl	none (no result: ROMK primary) | ROMK retest 0.057
OC(COC(c1ccc(Cl)cc1)c1ccc(Cl)cc1)CN1CCCC1 (configuration not stated)	ROMK primary -3.9 | ROMK retest 0.057
Cc1ccccc1NC(=O)COC(=O)c1ccc(S(C)(=O)=O)c([N+](=O)[O-])c1	ROMK primary -3.5 | ROMK retest inconclusive
COc1ccc(/C=C/C(=O)Nc2cccc(C(C)=O)c2)cc1	ROMK primary 1.4 (no result: ABCB1 inh) | ROMK retest inconclusive
O=C(N[C@@H](Cc1ccccc1)C(=O)NC1CCCCC1)c1ccco1	ROMK primary 1.9 | ROMK retest inactive
CC(=O)c1ccc2c(c1)OCCOCCOc1ccccc1OCCOCCO2	none (no result: ABCB1 inh, ROMK primary, ABCG2 inh, PMI act, PMI act hi M6P)
COc1ccccc1N1CCN(c2ccc(-c3ccccc3)nn2)CC1	ROMK primary 2.5 | ROMK retest inactive
Cc1ccccc1N/N=C1\CCCNC1=O	none (no result: ROMK primary)
COc1ccc(CCNC(=O)c2c(O)c3c([nH]c2=O)CCCC3)cc1	none (no result: Cl transport mod)
Cc1ccc(C(=O)Nc2nnc(-c3ccncc3)o2)cc1	none
N#C/C(=C\c1ccc(N2CCOCC2)o1)C(=O)NC1CCCCC1	none (no result: ABCB1 inh, ROMK primary, ABCG2 inh, PMI act, PMI act hi M6P) | ROMK retest 0.035
C=C(C)CSc1nc2sc3c(c2c(=O)n1C1CCCCC1)CCN(C)C3	none (no result: ABCB1 inh, ROMK primary, ABCG2 inh, PMI act, PMI act hi M6P) | ROMK retest 0.065
O=C(CSc1ccc(-c2ccco2)nn1)NC1CCCC1	none (no result: ROMK primary) | ROMK retest inactive
CCc1nc2ccccc2n1CC(O)COCC1CC=CCC1 (configuration not stated)	none
CCNC(=S)N/N=C/c1cc(C)ccc1C	none (no result: ROMK primary)
Cn1c(=O)c2c(nc(N3CCN(Cc4ccccc4)CC3)n2CCCc2ccccc2)n(C)c1=O	none (no result: ROMK primary) | ROMK retest 0.058
O=C(c1cc(C2CC2)nc2ccc(Br)cc12)N1N=C(C(F)F)CC1(O)C(F)F (configuration not stated)	none (no result: ROMK primary)
Cc1sc2ncnc(NC3CCN(Cc4ccccc4)CC3)c2c1C	ROMK primary -3.7 | ROMK retest inconclusive
COc1ccc(N2CC(NC(=O)NCCC(C)C)CC2=O)cc1 (configuration not stated)	none (no result: ROMK primary)
CN1CCN(CCCN2c3ccccc3Sc3ccc(Cl)cc32)CC1	none (no result: ROMK primary) | ROMK retest 0.048
O=C(C(=O)N1CCN(c2cccc(Cl)c2)CC1)c1c[nH]c2ccccc12	none
CCC(=O)N1c2ccccc2NC2=C(C(=O)CC(c3ccco3)C2)C1c1ccco1 (configuration not stated)	none
O=C1C2CC=C(Cl)CC2C(=O)N1CCC[n+]1cccc2ccccc21 (configuration not stated)	none
CCOc1ccccc1NC(=O)C(NCC1(N2CCCCC2)CCCCC1)c1ccccc1 (configuration not stated)	ROMK primary -3.4 | ROMK retest 0.064
CC(NCC(O)COCc1ccc(Cl)cc1)c1ccccc1 (configuration not stated)	ROMK primary -2 | ROMK retest 0.049
Cc1cc2nc(C3CCN(C(=S)NCCCOC(C)C)CC3)[nH]c2cc1C	none (no result: Cl transport mod)
Cc1ccc2cc(CN(Cc3ccc4c(c3)OCO4)Cc3nnnn3Cc3ccco3)c(=O)[nH]c2c1C	ROMK primary -4.2 | ROMK retest inconclusive
Cc1cccc(NC(=O)C2c3ccccc3Oc3ccccc32)n1	none
CCCCn1cnc2c(c(-c3ccccc3)c(-c3ccccc3)n2Cc2ccco2)c1=N	none (no result: ABCB1 inh, ROMK primary, ABCG2 inh, PMI act, PMI act hi M6P) | ROMK retest 0.03
CCOC(=O)CSC1=C(C#N)C(c2ccccc2OCC)C(C#N)C(=O)N1 (configuration not stated)	ROMK primary 3.2 | ROMK retest inactive
CCn1c(=O)c([N+](=O)[O-])c(NCCN(C)C)c2ccccc21	none
CN1c2cccc3cccc(c23)N(C)C1(C)C	none
CC(C)C(=O)Nc1cc(=O)[nH]c2ncnn12	none (no result: Cl transport mod)
Cc1ccc2[nH]c(=O)c(CN(Cc3ccccc3)C(=S)NCCCN(C)C)cc2c1	ROMK primary -3.2 (no result: PMI act, PMI act hi M6P) | ROMK retest inconclusive
OC(CON=C1c2ccccc2-c2ccccc21)CN1CCNCC1 (configuration not stated)	none
CCN(CC)S(=O)(=O)c1cccc(-c2nnc(SCC(=O)NC3CCCCCCC3)n2N)c1	none
CC1CCc2sc(C(=O)NN=C3CCC(c4ccccc4)CC3)cc2C1 (configuration not stated)	none
O=C(Nc1cc(S(=O)(=O)N2CCCCC2)ccc1O)c1ccccc1NS(=O)(=O)c1ccc(F)cc1	ROMK primary 3.3 | ROMK retest inactive
COc1ccccc1N1CCN(c2nc3ccccc3nc2C(C#N)C(=O)OC(C)C)CC1 (configuration not stated)	none (no result: ROMK primary)
c1ccc2c(c1)OCCOCCOCCOCCOCCOc1ccccc1OCCOCCOCCO2	ROMK primary -4.8 | ROMK retest 0.042
Cc1ccnc(NC(=O)CCC(=O)N(CC(=O)NC2CCCCC2)Cc2cccs2)c1	none | ROMK retest inactive
CC(=O)c1ccc(O)c(CO)c1	none | ROMK retest inactive
O=C(COC(=O)/C=C/c1ccc(Br)o1)NCCCN1CCCC1=O	none
CCN(CC)S(=O)(=O)c1ccc(OC(C)C)c(NC(=O)c2c3c(nc4ccccc24)CCN(Cc2ccccc2)C3)c1	ROMK primary -3 | ROMK retest 0.059
CCCCCCCCCCCCOC(=O)C[N+](C)(C)C	ROMK primary -3.8 (no result: ABCB1 inh, ABCG2 inh, PMI act, PMI act hi M6P) | ROMK retest 0.048
Cc1ccc(NC(=O)CSC(C)C(=O)NCCc2ccccn2)cc1 (configuration not stated)	ROMK primary -2.8 | ROMK retest inactive
